Source: ChEMBL document CHEMBL4513216, “Probing the Open Global Health Chemical Diversity Library for Multistage-Active Starting Points for Next-Generation Antimalarials” (ACS Infect Dis, 2020)

Assay: Toxicity liver stage against HepG2, at 10uM
Type: cell-based
Parameters: test concentration 10 uM, cell line HepG2-A16-CD81EGFP
Settings: human, HepG2-A16-CD81EGFP cells; read-out: INHIBITION
Method in brief: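 Uninfected HepG2-A16-CD81EGFP cells, 3 × 10^3 per well, 1536-well, plated on prespotted compound at 10 μM final, parasite-free screening media added to match infected plates; puromycin 10 μM positive, DMSO 0.5% negative; run in parallel with 48 h PbLuc assay at 37 °C, 5% CO2; viability by CellTiter-Glo luminescence, normalized to controls.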
In the case of `CSc1ccc(C(=O)C2CCCN(C(=O)CCCn3cncn3)C2)cc1` (centres undefined), the cytotoxicity at 10 µM is reported as 6.26%. In the case of `CSc1ccc(C(=O)C2CCCN(C(=O)CCn3cncn3)C2)cc1` (centres undefined), the cytotoxicity at 10 µM is reported as -12.2%. With `COc1cc(C)c2c(c1C)C[C@H]([C@H](C)C(=O)O)CC2` the cytotoxicity at 10 µM was -0.95%. Compound `O=C(NC[C@H]1C[C@@H]2CCN1C[C@@H]2CN1CCOCC1)Nc1ccccc1` has a cytotoxicity at 10 µM of 5.96%. Work on `COCC(=O)N[C@H](C)c1onc(-c2ccc(Cl)cc2)c1C(=O)O` yielded a cytotoxicity at 10 µM of -5.61%. Work on `COC(=O)[C@@H]1Cc2ncn(C)c2CN1S(=O)(=O)c1ccc(Cl)cc1` yielded a cytotoxicity at 10 µM of 4.67%. Compound `N#Cc1ccc(CN2C[C@@H]3OCC(=O)N[C@@H]3C2)cc1` has a cytotoxicity at 10 µM of -3.01%. For `CCOC(=O)COC1CCN(C(C)=O)CC(=O)N(C)c2ccccc21` (centres undefined), the cytotoxicity at 10 µM was 7.45%. Compound `COCCNC(=O)c1cc(-n2cccc2)ccc1Cl` has a cytotoxicity at 10 µM of -3.45%. With `CC(C)[C@H](NC(=O)N1CCN(c2ccc(Cl)cc2)CC1)C(=O)NC1CC1` the cytotoxicity at 10 µM was -7.39%. `CN1C(=O)C(C)(C)COc2cc(NS(=O)(=O)c3ccccc3F)ccc21` gave a cytotoxicity at 10 µM of -5.08%. `CCCS(=O)(=O)c1ccc(N2CCN(c3ccccn3)CC2)nn1` showed a cytotoxicity at 10 µM of -82.5%. With `O=C(Nc1cccnc1)c1noc2c1CN(S(=O)(=O)C1CC1)CC2` the cytotoxicity at 10 µM was 7.06%. With `CS(=O)(=O)N1CCN(c2ccc3ccc(C(=O)NC4CC4)cn23)CC1` the cytotoxicity at 10 µM was -0.39%. With `Cc1cccc(CN2C(=O)CCC23CCN(Cc2ccoc2)CC3)n1` the cytotoxicity at 10 µM was 2.82%. In the case of `CN1CCN(C[C@H]2OC[C@@H]3CCN(Cc4ccsc4)C[C@@H]32)CC1`, the cytotoxicity at 10 µM is reported as -2.19%. `CCN1C(=O)[C@]2(CC[C@@H]3CN(C(=O)Nc4ccc(F)cc4)C[C@@H]32)N=C1C` gave a cytotoxicity at 10 µM of 3.22%. Compound `COCCN1CC[C@]2(CN(C(=O)c3cccs3)C[C@H]2C)C1=O` has a cytotoxicity at 10 µM of 3.47%. Work on `CO[C@H]1CO[C@@]2(CCCN(C(=O)C3=CCCCC3)C2)C1` yielded a cytotoxicity at 10 µM of -9.95%. For `CCN(C)c1ncnc2c1CCN(C(=O)c1ccno1)CC2`, the cytotoxicity at 10 µM was -10%. With `CC(C)c1cc(C(=O)N2CCC3(CCc4ccccc4C(=O)N3)C2)on1` (centres undefined) the cytotoxicity at 10 µM was 2.53%. Compound `Cn1cccc1CNCC1CCCn2cc(C(C)(C)C)nc21` (centres undefined) has a cytotoxicity at 10 µM of -19.8%. For `CCN(C(=O)Cc1ccc(NCc2ncc[nH]2)cc1)c1ccccc1`, the cytotoxicity at 10 µM was 6.43%. `Cc1cc(C(NC(=O)CNS(C)(=O)=O)C(C)C)c(C)s1` (centres undefined) gave a cytotoxicity at 10 µM of 5.2%. `CC(C)c1noc(CCC(=O)N2CCN(C)CC2c2ccccc2)n1` (centres undefined) gave a cytotoxicity at 10 µM of -5.3%. Work on `Cn1cc(N2CCC(NC(=O)c3c(F)cccc3Cl)C2=O)cn1` (centres undefined) yielded a cytotoxicity at 10 µM of 0.91%. In the case of `Cc1ccc(C(=O)N2CCCC(CNS(=O)(=O)C(C)C)C2)cc1` (centres undefined), the cytotoxicity at 10 µM is reported as -1.42%. With `NC(=O)c1ccc(OCC(=O)NC2CCc3c(F)cccc32)cc1` (centres undefined) the cytotoxicity at 10 µM was 14.4%. Work on `CC(C)(C)NS(=O)(=O)c1ccccc1CNCc1ccccc1` yielded a cytotoxicity at 10 µM of 5.74%. In the case of `CCN1CCN(C(=O)C(C)N2CCc3cncnc3C2)CC1` (centres undefined), the cytotoxicity at 10 µM is reported as -10.9%. Compound `Cc1cc(SC(C)(C)C)ccc1NC(=O)CNC(N)=O` has a cytotoxicity at 10 µM of 7.94%. `CCCNC(=O)CCC(=O)N1CCC(c2n[nH]c(C3CC3)n2)CC1` showed a cytotoxicity at 10 µM of -3.82%. Compound `CNC(=O)COc1cccc(CNCc2c(C)noc2C)c1` has a cytotoxicity at 10 µM of -10.3%. Work on `COc1ccccc1OCC(=O)N1CCN(Cc2noc(C)n2)CC1` yielded a cytotoxicity at 10 µM of 3.82%. `Cc1ccc(C2CSCCN2C(=O)c2ccsc2)o1` (centres undefined) gave a cytotoxicity at 10 µM of 1.68%. `Cc1nc(CN2C[C@@H]3CN(C(=O)c4ccncc4)C[C@@H]3C2)cs1` gave a cytotoxicity at 10 µM of -108%. With `COCC(=O)NCc1cc(=O)n2c(n1)CN(Cc1ccncc1)CCC2` the cytotoxicity at 10 µM was -99.9%. For `CNC(=O)N1CC[C@@H]2CN(Cc3cccnc3)S(=O)(=O)[C@@H]2CC1`, the cytotoxicity at 10 µM was 4.4%. In the case of `O=C(O)C(c1ccc2c(c1)OCO2)N1CCC(O)(c2cccnc2)CC1` (centres undefined), the cytotoxicity at 10 µM is reported as 19.7%. Work on `CCCN1CCC(CC(=O)NCc2cc(C)nn2C)CC1` yielded a cytotoxicity at 10 µM of -12.4%. Work on `CCc1ncc(C(=O)NCCN2CCNC2=O)cn1` yielded a cytotoxicity at 10 µM of 0.069%. With `CCc1ccc(S(=O)(=O)N2CC[C@@](O)(CCOC)[C@H](C)C2)cc1` the cytotoxicity at 10 µM was 6.8%. For `CC(=O)CN1CCC2(CC1)c1ccccc1[C@@H](N1CCSCC1)[C@@H]2O`, the cytotoxicity at 10 µM was -27.1%. Work on `CN(C)C(=O)c1cccnc1-c1ccc2c(c1)OCO2` yielded a cytotoxicity at 10 µM of 1.58%. Compound `CN(Cc1ccccc1)c1ncccc1CNC1CCC1` has a cytotoxicity at 10 µM of 13.5%. `Cc1nc2ccc(C(=O)N3CCN(CCO)[C@@H]4CS(=O)(=O)C[C@@H]43)cc2o1` showed a cytotoxicity at 10 µM of -1.32%. `O=C(NCCc1ccncc1)c1cccc(S(=O)(=O)NC2CCOC2)c1` (centres undefined) showed a cytotoxicity at 10 µM of 4.93%. With `CSCCC(=O)N1C[C@@H](C)[C@](O)(C(C)C)C1` the cytotoxicity at 10 µM was 0.68%. With `CC(C)(C)c1oc(C(N)=O)cc1CN1CCOC(C(F)(F)F)C1` (centres undefined) the cytotoxicity at 10 µM was -4.81%. `CCC(Nc1nccc(C2CCCC2)n1)c1ccccn1` (centres undefined) showed a cytotoxicity at 10 µM of -126%. `CN1CCN(C(=O)c2cccc(CN3CCOCC3)c2)CC1` gave a cytotoxicity at 10 µM of 2.46%. `COc1cccc(OC)c1OCCn1c(C)c(C)oc1=O` showed a cytotoxicity at 10 µM of 9.61%. Compound `CCS(=O)(=O)N1CCC(c2nnc(CN3CCCC3)n2C2CC2)CC1` has a cytotoxicity at 10 µM of 14.9%. With `COc1ccc(C(=O)Nc2cc(CC(C)C)nn2C)cc1` the cytotoxicity at 10 µM was -10.6%. For `Cc1cnn(C2CN(CC(=O)NCCc3ccsc3)C2)c1`, the cytotoxicity at 10 µM was -3.86%. Work on `Cc1nc(C2CCCN2Cc2ccc(S(=O)(=O)N(C)C)o2)no1` (centres undefined) yielded a cytotoxicity at 10 µM of -2.53%. Work on `Cc1ccc(OCCN2CCN(Cc3cnn(CCO)c3)CC2)cc1` yielded a cytotoxicity at 10 µM of -2.4%. `COc1cc(C(=O)NS(=O)(=O)c2cccc(C#N)c2)cc(OC)c1C` gave a cytotoxicity at 10 µM of -5.02%. For `Cc1cnn(C2CCCN(C(=O)c3cn4ccccc4n3)C2)c1` (centres undefined), the cytotoxicity at 10 µM was -6.35%. `CC(C)c1nc(C2CCCN2Cc2ccccc2C#N)no1` (centres undefined) showed a cytotoxicity at 10 µM of -7.62%. `O=C(CS(=O)(=O)CC1CCCCC1)NC1CCCCNC1=O` (centres undefined) showed a cytotoxicity at 10 µM of -10.6%. In the case of `CNC(=O)CCCNCc1c(C(C)C)nn(C)c1N(C)C`, the cytotoxicity at 10 µM is reported as -12.7%. `CCOc1ncccc1NC(=O)N1CCCCCC1` showed a cytotoxicity at 10 µM of -6.36%. For `CC(=O)N(Cc1ncc(C(C)C)o1)C1CCN(Cc2ncc[nH]2)C1` (centres undefined), the cytotoxicity at 10 µM was -6.02%. Work on `Cc1nc(C)n(C2CCCN(C(=O)c3ccc(NC4CC4)nc3)C2)n1` (centres undefined) yielded a cytotoxicity at 10 µM of -3.36%. `Cc1oc(C)c(C(=O)NCc2ccccn2)c1C` showed a cytotoxicity at 10 µM of -0.729%. `Cc1nnc2n1CCN(C(=O)c1cc(Cl)c[nH]1)C2` gave a cytotoxicity at 10 µM of -5.87%. `CCc1nnc2n1CCN(C(=O)Cc1csc(-c3ccco3)n1)C2` gave a cytotoxicity at 10 µM of -8.7%. With `CCc1nnc2n1CCN(C(=O)c1ccc(C(F)(F)F)nc1C)C2` the cytotoxicity at 10 µM was -7.28%. Work on `CCc1nc(CN(CC(N)=O)C(C)C)cs1` yielded a cytotoxicity at 10 µM of -8.62%. Work on `CCc1n[nH]c(C2CN(C(=O)c3cnns3)CCO2)n1` (centres undefined) yielded a cytotoxicity at 10 µM of -3.43%. `Cc1cnn(CC2CCCN2C(=O)c2cccc(-n3cnnn3)c2)c1` (centres undefined) gave a cytotoxicity at 10 µM of -4.3%. Work on `COc1cccc(N2C(=O)CC3(CCNCC3)C2=O)c1` yielded a cytotoxicity at 10 µM of 2.67%. Compound `c1cncc(-c2noc(C3CN(Cc4cccs4)C3)n2)c1` has a cytotoxicity at 10 µM of -6.87%. With `Cn1cc(N2C(=O)CC[C@@H]3[C@H]2CCN3Cc2nccs2)cn1` the cytotoxicity at 10 µM was 8.62%. `c1ccc(CO[C@H]2CC[C@H]3[C@H]2OCCN3Cc2nccs2)nc1` showed a cytotoxicity at 10 µM of 5.83%. With `COCCN1C[C@@H]2[C@@H](OC)CCN(Cc3ccco3)[C@@H]2C1` the cytotoxicity at 10 µM was 2.37%. Compound `Cc1cnc(N2CC3(CCN(C(=O)c4cccnc4)C3)C2)nc1` has a cytotoxicity at 10 µM of 2.55%. With `O=C(CCn1cncn1)N1C[C@@H]2CC[C@H]1CN(Cc1ccncc1)C2` the cytotoxicity at 10 µM was 9.53%.
